According to ChEMBL document CHEMBL3774382, “Design and synthesis of small molecule-sulfotyrosine mimetics that inhibit HIV-1 entry” (Bioorg Med Chem, 2016):

Assays:
[1] = test system: Human immunodeficiency virus 1; test: Antiviral activity against HIV1 CXCR4-tropic strain HxB2 infected in human 293T cells after 48 hrs by neutralization assay; format: functional, organism-based; details: Human immunodeficiency virus 1, HxB2, HEK-293T
Procedure, shortened: (§1)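 Env-pseudotyped virus made by transfecting 293T cells with SG3denv plus an HIV-1 env plasmid. Medium changed at 24 h, supernatant harvested at 48 h, 0.45 μm filtered, stored at −80 °C. Two-fold serial inhibitor dilutions mixed with virus, then TZM-bl cells added. Incubated at 37 °C, 5% CO₂, fresh medium at 24 h. Luciferase read after lysis at 48 h post-infection. Single round. Tested up to 400 μM.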

[2] = test system: Human immunodeficiency virus 1; test: Antiviral activity against HIV1 dual CXCR4/CCR5-tropic strain 89.6 infected in human 293T cells after 48 hrs by neutralization assay; format: functional, organism-based; details: Human immunodeficiency virus 1, 89.6, HEK-293T; procedure, shortened: as §1
[3] = test system: Human immunodeficiency virus 1; test: Antiviral activity against HIV1 CCR5-tropic strain YU2 infected in human 293T cells after 48 hrs by neutralization assay; format: functional, cell-based; details: Human immunodeficiency virus 1, isolate YU2, HEK-293T; procedure, shortened: as §1
[4] = test system: Human immunodeficiency virus 1; test: Antiviral activity against HIV1 JRCSF infected in human 293T cells after 48 hrs by neutralization assay; format: functional, cell-based; details: Human immunodeficiency virus 1, JRCSF ISOLATE, HEK-293T; procedure, shortened: as §1
[5] = test system: Human immunodeficiency virus 1; test: Antiviral activity against HIV1 NL4-3 infected in human 293T cells after 48 hrs by neutralization assay; format: functional, organism-based; details: Human immunodeficiency virus 1, NL4-3, HEK-293T; procedure, shortened: as §1
293T [6] = test: Inhibition of envelope gp120 in CCR5-tropic HIV1 YU2 infected in human 293T cells assessed as combination index at 1: 10 at 1:10 inhibitor to CCR5 Nt sulfated peptide (2 to 18) by single round neutralization assay; format: cell-based; details: Human immunodeficiency virus type 1 (isolate YU2)
Procedure, shortened: (§2)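 Single-round YU2 pseudovirus neutralization in TZM-bl cells with luciferase read-out. Virus treated with inhibitor alone, with sulfated CCR5 N-terminal peptide 2–18 alone, or with a constant-ratio mixture, two-fold serial dilutions starting near 30× the single-agent IC₅₀. The ratio approximates the ratio of single-agent IC₅₀s. Analysed by the Chou–Talalay method. DRI is IC₅₀ alone divided by IC₅₀ in combination. CI below 1, equal to 1 and above 1 mean synergy, additivity and antagonism.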

[7] = Cytotoxicity against human TZM-bl cells; format: cell-based; details: read-out: LC50 (the source's name)
[8] = Therapeutic index, ratio of LC50 for human TZM-bl cells to IC50 for HIV1; format: cell-based; details: read-out: TI
293T [9] = test: Inhibition of envelope gp120 in CCR5-tropic HIV1 YU2 infected in human 293T cells assessed as dose reduction index ratio at 1: 10 at 1:10 inhibitor to CCR5 Nt sulfated peptide (2 to 18) by single round neutralization assay; format: cell-based; details: Human immunodeficiency virus type 1 (isolate YU2); procedure, shortened: as §2
[10] = Cytotoxicity against human TZM-bl cells at 500 uM; format: cell-based
[11] = Binding affinity to HIV immobilized envelop gp120 at 80 to 350 uM by surface plasmon resonance analysis; design: species or system Human immunodeficiency virus
[12] = Cytotoxicity against human TZM-bl cells at 200 to 500 uM; format: cell-based
[13] = test system: Human immunodeficiency virus 1; test: Antiviral activity against HIV1 CCR5-tropic strain YU2 infected in human 293T cells at 400 uM after 48 hrs by neutralization assay; format: functional, cell-based, isolate YU2; procedure, shortened: as §1
[14] = test system: Human immunodeficiency virus 1; test: Antiviral activity against HIV1 JRCSF infected in human 293T cells after at 400 uM 48 hrs by neutralization assay; format: functional, cell-based, JRCSF ISOLATE; procedure, shortened: as §1
[15] = test system: Human immunodeficiency virus 1; test: Antiviral activity against HIV1 dual CXCR4/CCR5-tropic strain 89.6 infected in human 293T cells at 400 uM after 48 hrs by neutralization assay; format: functional, organism-based; procedure, shortened: as §1
[16] = test system: Human immunodeficiency virus 1; test: Antiviral activity against HIV1 CCR5-tropic strain YU2 infected in human 293T cells at 500 uM after 48 hrs by neutralization assay; format: functional, cell-based, isolate YU2
[17] = test system: Human immunodeficiency virus 1; test: Antiviral activity against HIV1 CXCR4-tropic strain HxB2 infected in human 293T cells at 400 uM after 48 hrs by neutralization assay; format: functional, organism-based; procedure, shortened: as §1

| SMILES | IC50 [1] [µM] | IC50 [2] [µM] | IC50 [3] [µM] | IC50 [4] [µM] | IC50 [5] [µM] | other results |
| --- | --- | --- | --- | --- | --- | --- |
| CC1=NN(c2nc(-c3ccc(C(F)(F)F)cc3)cs2)C(=O)/C1=N/Nc1ccc(S(=O)(=O)O)cc1 | – | – | 139 | – | – | – |
| O=C1/C(=N\Nc2ccc3c(S(=O)(=O)O)cc(S(=O)(=O)O)cc3c2)C(c2ccccc2)=NN1c1nc(-c2ccc3c(c2)OCCO3)cs1 | 5.2 | 8.9 | 22.3 | 14.9 | 7.7 | CI (293T [6]): 1.9; CC50 [7]: 70 µM; selectivity ratio [8]: < 10; Ratio (293T [9]): 1.2 |
| CC1=NN(c2nc(-c3ccc(OC(F)(F)F)cc3)cs2)C(=O)/C1=N/Nc1ccc(S(=O)(=O)O)cc1 | – | – | 400 | – | – | – |
| CC1=NN(c2nc(-c3ccc(O)c(O)c3)cs2)C(=O)/C1=N/Nc1ccc(S(=O)(=O)O)cc1 | – | – | 512 | – | – | – |
| CC1=NN(c2nc(-c3cccc(Cl)c3)cs2)C(=O)/C1=N/Nc1ccc(S(=O)(=O)O)cc1 | – | – | 432 | – | – | – |
| CC1=NN(c2nc(-c3ccccc3)cs2)C(=O)/C1=N\Nc1cc(S(=O)(=O)O)cc2cc(S(=O)(=O)O)cc(S(=O)(=O)O)c12 | 36.8 | – | – | 47.6 | – | Activity [12]: Toxic; CC50 [7]: 200 µM; selectivity ratio [8]: < 10; IC50 [13]: Not Active |
| CN(C)c1ccc(-c2csc(N3N=C(c4ccccc4)/C(=N/Nc4ccc5c(S(=O)(=O)O)cc(S(=O)(=O)O)cc5c4)C3=O)n2)cc1 | 1.1 | 3.8 | 23.8 | 8 | 2.9 | CI (293T [6]): 2.5; CC50 [7]: 330 µM; selectivity ratio [8]: 13; Ratio (293T [9]): 1.2 |
| CC1=NN(c2nc(-c3ccc(S(=O)(=O)O)cc3)cs2)C(=O)/C1=N/Nc1ccc(S(=O)(=O)O)cc1 | – | – | – | – | – | IC50 [16]: Not Active |
| O=C1/C(=N\Nc2ccc3c(S(=O)(=O)O)cc(S(=O)(=O)O)cc3c2)C(c2ccccc2)=NN1c1nc(C(F)(F)F)cs1 | 6.8 | 2.4 | 27.9 | 5.8 | 6.3 | Activity [12]: Toxic; CC50 [7]: 370 µM; selectivity ratio [8]: 13 |
| CC1=NN(c2nc(-c3ccc(C)cc3)cs2)C(=O)/C1=N\Nc1ccc(S(=O)(=O)O)cc1 | – | – | 126 | – | – | – |
| COc1ccc(-c2csc(N3N=C(c4ccccc4)/C(=N/Nc4ccc5c(S(=O)(=O)O)cc(S(=O)(=O)O)cc5c4)C3=O)n2)cc1 | 7.5 | 3.2 | 24.7 | 10.2 | 5.8 | CI (293T [6]): 2.3; Activity [12]: Toxic; CC50 [7]: 200 µM; selectivity ratio [8]: 10; Kd [11]: 80 µM; Ratio (293T [9]): 1.3 |
| COc1ccc(-c2csc(N3N=C(C)/C(=N\Nc4ccc(CS(=O)(=O)O)cc4)C3=O)n2)cc1 | – | – | – | – | – | IC50 [16]: Not Active |
| O=C1/C(=N\Nc2ccc(S(=O)(=O)O)cc2)C(c2ccccc2)=NN1c1nc(-c2ccccc2)cs1 | – | – | – | – | – | Activity [10]: Non-toxic |

More lines, main results first:

| IC50 [1] [µM] | IC50 [2] [µM] | IC50 [3] [µM] | IC50 [4] [µM] | IC50 [5] [µM] | SMILES | other results |
| --- | --- | --- | --- | --- | --- | --- |
| 10.1 | 22.3 | 74.9 | 36.2 | 15.6 | COCC1=NN(c2nc(-c3ccc(OC)cc3)cs2)C(=O)/C1=N\Nc1ccc2c(S(=O)(=O)O)cc(S(=O)(=O)O)cc2c1 | – |
| 8.1 | 9.2 | 53.8 | 22.1 | 7 | COc1ccc(-c2csc(N3N=C(C)/C(=N/Nc4ccc5c(S(=O)(=O)O)cc(S(=O)(=O)O)cc5c4)C3=O)n2)cc1 | Activity [10]: Non-toxic; selectivity ratio [8]: > 30 |
| 28.9 | – | 80.6 | 30.8 | – | O=C1/C(=N\Nc2cc(S(=O)(=O)O)cc3cc(S(=O)(=O)O)cc(S(=O)(=O)O)c23)C(c2ccccc2)=NN1c1nc(-c2ccc(C(F)(F)F)cc2)cs1 | – |
| 2.5 | 2.9 | 30.7 | 9.9 | 3.6 | COc1ccc(OC)c(-c2csc(N3N=C(c4ccccc4)/C(=N/Nc4ccc5c(S(=O)(=O)O)cc(S(=O)(=O)O)cc5c4)C3=O)n2)c1 | Activity [10]: Non-toxic; selectivity ratio [8]: 16 |
| 3.6 | 8.4 | 43.7 | 30.7 | 7.1 | O=C1/C(=N\Nc2ccc3c(S(=O)(=O)O)cc(S(=O)(=O)O)cc3c2)C(c2ccccc2)=NN1c1nc(-c2ccccc2)cs1 | Kd [11]: 350 µM |
| – | – | 189 | – | – | COc1ccc(OC)c(-c2csc(N3N=C(C)/C(=N\Nc4ccc(S(=O)(=O)O)cc4)C3=O)n2)c1 | – |
| 51.1 | 101 | 137 | 64.8 | 33.1 | CC1=NN(c2nc(-c3ccccc3)cs2)C(=O)/C1=N\Nc1ccc2c(S(=O)(=O)O)cc(S(=O)(=O)O)cc2c1 | – |
| 80 | – | 298 | – | 104 | COc1ccc(-c2csc(N3N=C(C(F)(F)F)/C(=N/Nc4ccc5c(S(=O)(=O)O)cc(S(=O)(=O)O)cc5c4)C3=O)n2)cc1 | IC50 [14]: Not Active; IC50 [15]: Not Active |
| 18.7 | – | 80.8 | 32.3 | – | COc1ccc(-c2csc(N3N=C(c4ccccc4)/C(=N/Nc4cc(S(=O)(=O)O)cc5cc(S(=O)(=O)O)cc(S(=O)(=O)O)c45)C3=O)n2)cc1 | Activity [10]: Non-toxic; selectivity ratio [8]: > 30 |
| 29.3 | – | 148 | 35.5 | – | O=C1/C(=N\Nc2cc(S(=O)(=O)O)cc3cc(S(=O)(=O)O)cc(S(=O)(=O)O)c23)C(c2ccccc2)=NN1c1nc(-c2ccccc2)cs1 | – |
| 9.4 | 14.6 | 62.4 | 24.1 | 11.2 | COc1ccc(-c2csc(N3N=C(COc4ccccc4)/C(=N/Nc4ccc5c(S(=O)(=O)O)cc(S(=O)(=O)O)cc5c4)C3=O)n2)cc1 | – |
| 22.5 | – | 47.6 | 27 | – | COc1ccc(-c2csc(N3N=C(C)/C(=N/Nc4cc(S(=O)(=O)O)cc5cc(S(=O)(=O)O)cc(S(=O)(=O)O)c45)C3=O)n2)cc1 | – |
| 12 | 6.7 | 30.9 | 19.5 | 10.2 | O=C1/C(=N\Nc2ccc3c(S(=O)(=O)O)cc(S(=O)(=O)O)cc3c2)C(c2ccccc2)=NN1c1nc(-c2nccs2)cs1 | – |
| 19.7 | – | 91.9 | 26.1 | – | CC1=NN(c2nc(-c3ccc(C(F)(F)F)cc3)cs2)C(=O)/C1=N\Nc1cc(S(=O)(=O)O)cc2cc(S(=O)(=O)O)cc(S(=O)(=O)O)c12 | – |
| 14.2 | 14.8 | 52.8 | 29.8 | 10.7 | O=C1/C(=N\Nc2ccc3c(S(=O)(=O)O)cc(S(=O)(=O)O)cc3c2)C(c2ccccc2)=NN1c1nc(-c2ccc(OC(F)(F)F)cc2)cs1 | – |
| – | 79.7 | – | 83.3 | 80.1 | CC1=NN(c2nc(C(F)(F)F)cs2)C(=O)/C1=N\Nc1ccc2c(S(=O)(=O)O)cc(S(=O)(=O)O)cc2c1 | IC50 [17]: Not Active; IC50 [13]: Not Active |
